Active and inactive are the calls of the source. The calls are words filed in the database; no cut-off is given here.
Tests used:
[1] = tested on: HL-60; experiment: Cytotoxicity against human HL60 cells after 72 hrs by MTT assay; assay type: functional, cell-based; settings: HL-60, 72 h
Procedure, shortened: (§1)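 MTT assay. Cells seeded and cultured 24 h, then exposed to compound for 24, 48 or 72 h. MTT added to a final 0.05% (HL-60, 518A2) or 0.1% (KB-V1, MCF-7) for 2 h. Formazan dissolved in 10% SDS/DMSO with 0.6% acetic acid; absorbance read at 570 nm against 630 nm background. Viability taken relative to untreated controls (100%). IC50 from concentration-response curves, mean ± SD of four independent experiments.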

[2] = Cytotoxicity against human vinblastine-resistant KBV1 cells after 48 hrs by MTT assay; assay type: functional, cell-based; settings: KB-V1, 48 h; procedure, shortened: as §1
[3] = tested on: 518A2; experiment: Induction of apoptosis in human 518A2 cells assessed as increase of caspase 9 activity at 5 uM after 1 to 24 hrs by luminometric assay; assay type: functional, cell-based
Procedure, shortened: (§2)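 HL-60 and 518A2 cells treated with 5 µM compound and sampled at intervals from 1 to 24 h. Lysed in 50 mM Tris-HCl pH 7.4, 150 mM NaCl, 1% Triton X-100 with protease inhibitors for 15 min at 4 °C, spun at 800 g. Protein measured by Bradford. Caspase-3/7, -8 and -9 activities read with luminogenic peptide substrates; reported as relative luminescence.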

[4] = tested on: HL-60; experiment: Cytotoxicity against human HL60 cells assessed as increase in ROS production at 5 uM after 24 hrs by NBT reduction assay relative to control; assay type: functional
Procedure, shortened: (§3)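 NBT assay. HL-60 cells (0.5×10⁶/mL) or trypsinised 518A2 cells (5×10⁴/mL) pre-incubated 24 h at 37 °C, then given compound at a final 5 µM for 24 or 72 h. Medium removed; cells incubated with 0.1% NBT for 1 h (HL-60) or 4 h (518A2). Diformazan dissolved in 2 M KOH/DMSO; A630 read against 405 nm. Given as % of untreated controls; double quadruplicates.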

[5] = tested on: HL-60; experiment: Induction of apoptosis in human HL60 cells assessed as DNA ladder formation at 5 uM after 24 hrs by agarose gel electrophoresis; assay type: functional, cell-based
Procedure, shortened: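 HL-60 cells incubated with 5 µM compound for 24 h, then examined for DNA ladder patterns.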

[6] = Cytotoxicity against human vinblastine-resistant KBV1 cells after 72 hrs by MTT assay; assay type: functional, cell-based; settings: KB-V1, 72 h; procedure, shortened: as §1
[7] = tested on: HL-60; experiment: Cytotoxicity against human HL60 cells after 24 hrs by MTT assay; assay type: functional, cell-based; settings: HL-60, 24 h; procedure, shortened: as §1
[8] = Cytotoxicity against human vinblastine-resistant KBV1 cells after 72 hrs by MTT assay in presence of 24 mM ABC transporter inhibitor verapamil hydrochloride; assay type: functional, cell-based; settings: KB-V1, 72 h, in the assay text read “24 uM” for “24 mM”
Procedure, shortened: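 MTT viability assay on P-gp-overexpressing KB-V1/Vbl cells with 24 µM verapamil hydrochloride added before the compound; 72 h exposure. Formazan read at 570/630 nm relative to untreated controls. IC50 from concentration-response curves, mean ± SD of four independent experiments.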

[9] = tested on: 518A2; experiment: Induction of apoptosis in human 518A2 cells assessed as increase of ratio of Bax to Bcl-2 mRNA expression at 5 uM after 6 to 18 hrs by RT-PCR analysis; assay type: functional, cell-based
Procedure, shortened: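 518A2 cells exposed to 5 µM compound for 6 h or 18 h. bax and bcl-2 mRNA quantified by real-time PCR, normalised to GAPDH, and expressed as the bax/bcl-2 ratio.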

[10] = tested on: 518A2; experiment: Induction of apoptosis in human 518A2 cells assessed as increase of caspase 9 activity at 5 uM after 2 hrs by luminometric assay; assay type: functional, cell-based; procedure, shortened: as §2
[11] = tested on: HL-60; experiment: Cytotoxicity against human HL60 cells assessed as increase in ROS production at 5 uM after 72 hrs by NBT reduction assay relative to control; assay type: functional; procedure, shortened: as §3
[12] = Ratio of IC50 for human vinblastine-resistant KBV1 cells in presence of […] ABC transporter inhibitor verapamil hydrochloride to IC50 for human vinblastine-resistant KBV1 cells; assay type: functional
Procedure, shortened: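 MTT assay in P-gp-overexpressing KB-V1/Vbl cells grown in D-MEM with 10% FCS and antibiotics. Cells were seeded and cultured 24 h, verapamil hydrochloride was optionally added, and compound exposure ran 24, 48 or 72 h. MTT was added to 0.1% final for 2 h. After the medium was discarded, formazan was dissolved in 10% SDS/DMSO with 0.6% acetic acid and read at 570 nm (630 nm background). IC50 came from concentration-response curves, four independent experiments, and the ratio is IC50 with inhibitor over IC50 without.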

[13] = Cytotoxicity against human 518A2 cells after 48 hrs by MTT assay; assay type: functional, cell-based; settings: 518A2, 48 h; procedure, shortened: as §1
[14] = tested on: MCF7; experiment: Cytotoxicity against human topotecan-resistant MCF7 cells after 48 hrs by MTT assay; assay type: functional, cell-based; settings: MCF7, 48 h; procedure, shortened: as §1
[15] = tested on: HL-60; experiment: Induction of apoptosis in human HL60 cells assessed as increase of caspase 9 activity at 5 uM after 1 to 24 hrs by luminometric assay; assay type: functional, cell-based
Procedure, shortened: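 HL-60 leukaemia cells were treated with test compound and sampled at intervals from 1 to 24 h. Protein was measured by Bradford. Caspase-9 (Caspase-Glo 8 for line 1) was read from a luminogenic peptide substrate as relative luminescence.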

[16] = tested on: MCF7; experiment: Cytotoxicity against human topotecan-resistant MCF7 cells after 72 hrs by MTT assay; assay type: functional, cell-based; settings: MCF7, 72 h; procedure, shortened: as §1
[17] = tested on: 518A2; experiment: Induction of apoptosis in human 518A2 cells assessed as appearance of intact mitochondria in cytosol at 5 uM after 6 hrs using JC1 dye relative to control; assay type: functional
Procedure, shortened: (§4)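 Mitochondrial membrane potential measured with JC-1. Cells exposed to 5 µM compound for 6 or 18 h, pelleted at 400 g, stained with 0.2× JC-1 at 37 °C for 15 min (HL-60) or 35 min (518A2), washed and resuspended in PBS. Red fluorescence (ex 585/em 590 nm) and green (ex 510/em 527 nm) read; red/green ratio relative to untreated controls (100%). Mean ± SD, four independent experiments.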

[18] = tested on: HL-60; experiment: Induction of apoptosis in human HL60 cells assessed as increase of caspase 8 activity at 5 uM after 1 to 24 hrs by luminometric assay; assay type: functional, cell-based; procedure, shortened: as §2
[19] = tested on: 518A2; experiment: Induction of apoptosis in human 518A2 cells assessed as appearance of intact mitochondria in cytosol at 5 uM after 18 hrs using JC1 dye relative to control; assay type: functional; procedure, shortened: as §4
[20] = tested on: HL-60; experiment: Cytotoxicity against human HL60 cells after 48 hrs by MTT assay; assay type: functional, cell-based; settings: HL-60, 48 h; procedure, shortened: as §1
[21] = Cytotoxicity against human 518A2 cells after 72 hrs by MTT assay; assay type: functional, cell-based; settings: 518A2, 72 h; procedure, shortened: as §1
[22] = Cytotoxicity against human 518A2 cells assessed as increase in ROS production at 5 uM after 24 hrs by NBT reduction assay relative to control; assay type: functional; procedure, shortened: as §3
[23] = tested on: MCF7; experiment: Cytotoxicity against human topotecan-resistant MCF7 cells after 72 hrs by MTT assay in presence of […] BCRP inhibitor fumitremorgin C; assay type: functional, cell-based; settings: MCF7, 72 h
Procedure, shortened: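 MCF-7/Topo cells grown in E-MEM with 2.2 g/L NaHCO₃, 110 mg/L sodium pyruvate and 5% FCS. Cells were seeded, cultured 24 h, given fumitremorgin C, then exposed to compound for 72 h. MTT was added (final 0.1%) for 2 h, medium discarded, and formazan dissolved in 10% SDS/DMSO with 0.6% acetic acid. A570 (630 background) read versus untreated controls; IC50 from concentration-response curves; four independent experiments, mean ± SD.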

[24] = tested on: HL-60; experiment: Induction of apoptosis in human HL60 cells assessed as increase of caspase 3 activity at 5 uM after 1 to 24 hrs by luminometric assay; assay type: functional, cell-based; procedure, shortened: as §2
[25] = tested on: HL-60; experiment: Induction of apoptosis in human HL60 cells assessed as appearance of intact mitochondria in cytosol at 5 uM after 6 hrs using JC1 dye relative to control; assay type: functional; procedure, shortened: as §4
[26] = tested on: 518A2; experiment: Induction of apoptosis in human 518A2 cells assessed as increase of caspase 3 activity at 5 uM after 1 to 24 hrs by luminometric assay; assay type: functional, cell-based; procedure, shortened: as §2
[27] = Cytotoxicity against human 518A2 cells after 24 hrs by MTT assay; assay type: functional, cell-based; settings: 518A2, 24 h; procedure, shortened: as §1
[28] = tested on: HL-60; experiment: Induction of apoptosis in human HL60 cells assessed as appearance of intact mitochondria in cytosol at 5 uM after 18 hrs using JC1 dye relative to control; assay type: functional; procedure, shortened: as §4
[29] = Cytotoxicity against human 518A2 cells assessed as increase in ROS production at 5 uM after 72 hrs by NBT reduction assay relative to control; assay type: functional; procedure, shortened: as §3
[30] = tested on: MCF7; experiment: Cytotoxicity against human topotecan-resistant MCF7 cells after 24 hrs by MTT assay; assay type: functional, cell-based; settings: MCF7, 24 h; procedure, shortened: as §1
[31] = tested on: 518A2; experiment: Induction of apoptosis in human 518A2 cells assessed as increase of caspase 8 activity at 5 uM after 1 to 24 hrs by luminometric assay; assay type: functional, cell-based; procedure, shortened: as §2
[32] = Cytotoxicity against human vinblastine-resistant KBV1 cells after 24 hrs by MTT assay; assay type: functional, cell-based; settings: KB-V1, 24 h; procedure, shortened: as §1

Question: For CCCCCCCCCCCCCCCCC(=O)N/N=C(\CO)[C@]1(O)Cc2c(O)c3c(c(O)c2[C@@H](O[C@H]2C[C@H](N)[C@H](O)[C@H](C)O2)C1)C(=O)c1c(OC)cccc1C3=O.Cl [DOXORUBICIN HEPTADECANOYL HYDRAZONE], which IC50 [1] is on record?
Answer: Its IC50 is 0.28 µM.

Question: What about the IC50 [2] of the same compound?
Answer: Its IC50 is 10.7 µM.

Question: What about the Activity [3] of the same compound?
Answer: The Activity was “Active”.

Question: And the Activity [4]?
Answer: The Activity was 2.8%.

Question: What about the Activity [5] of the same compound?
Answer: The Activity was “Active”.

Question: And the IC50 [6]?
Answer: The IC50 was 5.1 µM.

Question: And the IC50 [7]?
Answer: The IC50 was 1.4 µM.

Question: And the IC50 [8]?
Answer: Its IC50 is 3.7 µM.

Question: What about the Activity [9] of the same compound?
Answer: The Activity was “Active”.

Question: What about the Activity [10] of the same compound?
Answer: Its Activity is “Active”.

Question: And the Activity [11]?
Answer: The Activity was 3.4%.

Question: What about the “Ratio IC50” value [12] of the same compound?
Answer: Its value is 0.74.

Question: And the IC50 [13]?
Answer: Its IC50 is 0.35 µM.

Question: And the IC50 [14]?
Answer: The IC50 was 3.2 µM.

Question: And the Activity [15]?
Answer: The Activity was “Active”.

Question: And the IC50 [16]?
Answer: Its IC50 is 3 µM.

Question: And the Activity [17]?
Answer: Its Activity is 113%.

Question: And the Activity [18]?
Answer: The Activity was “Active”.

Question: What about the Activity [19] of the same compound?
Answer: Its Activity is 80%.

Question: And the IC50 [20]?
Answer: The IC50 was 0.86 µM.

Question: And the IC50 [21]?
Answer: Its IC50 is 0.11 µM.

Question: What about the Activity [22] of the same compound?
Answer: Its Activity is 6.6%.

Question: What about the IC50 [23] of the same compound?
Answer: Its IC50 is 0.17 µM.

Question: And the Activity [24]?
Answer: The Activity was “Active”.

Question: And the Activity [25]?
Answer: The Activity was 94%.

Question: And the Activity [26]?
Answer: The Activity was “Active”.

Question: And the IC50 [27]?
Answer: Its IC50 is 0.76 µM.

Question: And the Activity [28]?
Answer: The Activity was 59%.

Question: And the Activity [29]?
Answer: Its Activity is 71.2%.

Question: What about the IC50 [30] of the same compound?
Answer: The IC50 was 5.9 µM.

Question: What about the Activity [31] of the same compound?
Answer: The Activity was “Active”.

Question: What about the IC50 [32] of the same compound?
Answer: The IC50 was 42.9 µM.
